From ChEMBL document CHEMBL2202989, “New adamantane phenylalkylamines with σ-receptor binding affinity and anticancer activity, associated with putative antagonism of neuropathic pain” (J Med Chem, 2012)
pIC50: −log10 of the molar value.

What was measured:
BXPC-3 [1] = test: Growth inhibition of human BxPC3 cells after 48 hrs by SRB assay; assay type: functional; conditions: BXPC-3, 48 h
Outline: (§1)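 Cells grown in RPMI 1640 with 5% heat-inactivated FCS, 2 mM L-glutamine and antibiotics, 37 °C, 5% CO2. Seeded at 3500–30000 cells/well and left 24 h before dosing. DMSO solutions added at 10-fold dilutions from 100 to 0.01 μM for 48 h. Cells TCA-fixed and SRB-stained, absorbance read at 540 nm; GI50 derived against the time-zero plate.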

IGROV-1 [2] = test: Cell cycle arrest in human IGROV1 cells assessed as accumulation at >G2/M phase at 5 uM after 24 hrs using propidium iodide staining by FACS analysis (reference value: 21 %); assay type: functional
Outline: (§2)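 Cells were plated 24 h before treatment and exposed for 24 h at final 0.5, 5, 15 and 50 μM in 0.5% DMSO, against vehicle-treated controls. Cells were then trypsinised and fixed in cold ethanol for 3 h at 4 °C. They were stained in a mix of RNase (200 μg/mL) and PI (1 mg/mL) for 45 min at room temperature in the dark. Flow cytometry used 488 nm excitation and 10 000 gated cells. Phase percentages were assigned from DNA content.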

DU-145 = test: Growth inhibition of human DU145 cells after 48 hrs by SRB assay; assay type: functional; conditions: DU-145, 48 h; outline: as §1
IGROV-1 [3] = test: Induction of apoptosis in human IGROV1 cells assessed as late apoptosis at 5 uM using annexin V/7-AAD by FACS analysis (reference value: 5 %); assay type: functional
PC-3 [4] = test: Antitumor activity against human PC3 cells xenografted in SCID mouse assessed as axillary metastasis at 55 mg/kg, ip administered 5 consecutive days in a week for two cycles measured after 2 cycles relative to control; assay type: functional; conditions: route intraperitoneal
Outline: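 PC3 xenografts were grown in SCID mice (10^6 cells per inoculum), 14 mice (28 tumors) per group, dosed ip from about 100 mm3. The test agent was given in 5% Tween 80; paclitaxel was given in Cremophor diluted in saline, with a vehicle of 1:1 ethanol/Cremophor diluted 1:3 in saline. Volume and %ΔT/ΔC were derived from caliper readings twice weekly. Occurrence of primary tumors and of axillary and bone metastases was scored (n = 7). Two-tailed t test.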

BXPC-3 [5] = test: Antitumor activity against human BxPC3 cells xenografted in SCID mouse assessed as tumor growth inhibition at 50 mg/kg, ip administered 3 consecutives days per week for one cycle relative to control; assay type: functional; conditions: BXPC-3, ip, route intraperitoneal, read-out: TGI
BXPC-3 [6] = test: Cell cycle arrest in human BxPC3 cells assessed as accumulation at sub G1 phase at 15 uM after 24 hrs using propidium iodide staining by FACS analysis (reference value: 9 %); assay type: functional; outline: as §2
U-251 = test: Growth inhibition of human U251 cells after 48 hrs by SRB assay; assay type: functional; conditions: U-251, 48 h; outline: as §1
BXPC-3 [7] = test: Induction of apoptosis in human BxPC3 cells assessed as cleaved caspase3 containing cells at 5 uM by antibody-based FACS analysis (reference value: 8.2 %); assay type: functional
IGROV-1 [8] = test: Cell cycle arrest in human IGROV1 cells assessed as accumulation at G1 phase at 50 uM after 24 hrs using propidium iodide staining by FACS analysis (reference value: 27 %); assay type: functional; outline: as §2
PC-3 [9] = test: Cell cycle arrest in human PC3 cells assessed as accumulation at sub G1 phase at 0.5 uM after 24 hrs using propidium iodide staining by FACS analysis (reference value: 4 %); assay type: functional
BXPC-3 [10] = test: Induction of apoptosis in human BxPC3 cells assessed as cleaved caspase3 containing cells at 0.5 uM by antibody-based FACS analysis (reference value: 8.2 %); assay type: functional
IGROV-1 [11] = test: Induction of apoptosis in human IGROV1 cells assessed as early apoptosis at 15 uM using annexin V/7-AAD by FACS analysis (reference value: 9 %); assay type: functional
Mus musculus = test: Toxicity in CD1 mouse assessed as mortality at 40 to 55 mg/kg, ip for 2 to 3 weeks; assay type: organism-based; parameters: route intraperitoneal; conditions: in vivo
Outline: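 CD-1 (male and female) and SCID mice dosed ip at 40−55 mg/kg in 5% Tween 80 for chronic 2−3 week regimens. Deaths and body weight loss compared with vehicle (Tween 80 or Cremophor) and reference-drug groups. Weight loss, neurological, behavioral and dietary changes recorded as toxicity signs.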

PC-3 [12] = test: Induction of apoptosis in human PC3 cells assessed as healthy cells at 5 uM using annexin V/7-AAD by FACS analysis (reference value: 91 %); assay type: functional
IGROV-1 [13] = test: Induction of apoptosis in human IGROV1 cells assessed as late apoptosis at 0.5 uM using annexin V/7-AAD by FACS analysis (reference value: 5 %); assay type: functional
[14] = Displacement of [3H]1,3-di-otolylguanidine from sigma 2 receptor in rat cerebral cortex membranes; assay type: cell membranes, Membrane
Outline: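 Rat cerebral cortex membranes incubated with 5 nM [3H]DTG plus 300 nM (+)-pentazocine to mask σ1 sites, together with a range of test concentrations, 2 h at 22 °C in Tris-HCl, pH 7.4. Nonspecific binding defined with 10 μM haloperidol.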

PC-3 [15] = test: Cell cycle arrest in human PC3 cells assessed as accumulation at >G2/M phase at 0.5 uM after 24 hrs using propidium iodide staining by FACS analysis (reference value: 6 %); assay type: functional
PC-3 [16] = test: Induction of apoptosis in human PC3 cells assessed as total apoptotic death at 15 uM using annexin V/7-AAD by FACS analysis (reference value: 8 %); assay type: functional
Outline: (§3)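 Cells plated 24 h before treatment, then exposed 24 h to 0.5, 5, 15 or 50 μM compound (final DMSO 0.5%); vehicle controls included. Cells scraped and stained with annexin V-FITC and 7-AAD for 15 min on ice in the dark. Flow cytometry with 488 nm excitation, 10,000 gated cells. Early apoptosis was annexin V+/7-AAD−, late was annexin V+/7-AAD+.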

IGROV-1 [17] = test: Induction of apoptosis in human IGROV1 cells assessed as cleaved caspase3 containing cells at 0.5 uM by antibody-based FACS analysis (reference value: 3.9 %); assay type: functional
IGROV-1 [18] = test: Induction of apoptosis in human IGROV1 cells assessed as early apoptosis at 0.5 uM using annexin V/7-AAD by FACS analysis (reference value: 9 %); assay type: functional
PC-3 [19] = test: Cell cycle arrest in human PC3 cells assessed as accumulation at sub G1 phase at 5 uM after 24 hrs using propidium iodide staining by FACS analysis (reference value: 4 %); assay type: functional
IGROV-1 [20] = test: Induction of apoptosis in human IGROV1 cells assessed as total apoptotic death at 0.5 uM using annexin V/7-AAD by FACS analysis (reference value: 13 %); assay type: functional; outline: as §3
SK-HEP1 = test: Growth inhibition of human SKHEP1 cells after 48 hrs by SRB assay; assay type: functional; conditions: SK-HEP1, 48 h; outline: as §1
BXPC-3 [21] = test: Cell cycle arrest in human BxPC3 cells assessed as accumulation at S phase at 5 uM after 24 hrs using propidium iodide staining by FACS analysis (reference value: 33 %); assay type: functional; outline: as §2
[22] = read-out: LC50 (the source's name)

Which GI50 (BXPC-3 [1]) does the source give for `CN1CCN(CCCc2ccc(C(c3ccccc3)C34CC5CC(CC(C5)C3)C4)cc2)CC1` (stereo not drawn) here?
Its GI50 is 3.41 µM.

And the LC50 (BXPC-3 [1])?
Its LC50 is 0.0088 µM.

What about the TGI (BXPC-3 [1]) of the same compound?
Its TGI is 6.1 µM.

And the Activity (IGROV-1 [2])?
The Activity was 20%.

What about the GI50 (DU-145) of the same compound?
Its GI50 is 3.77 µM.

What about the TGI (DU-145) of the same compound?
Its TGI is 7.11 µM.

What about the CC50 (DU-145; [22]) of the same compound?
Its CC50 is 0.1 µM.

What about the Activity (IGROV-1 [3]) of the same compound?
The Activity was 5%.

What about the Activity (PC-3 [4]) of the same compound?
Its Activity is 0%.

What about the inhibition in vivo at 50 mg/kg (BXPC-3 [5]) of the same compound?
Its inhibition in vivo at 50 mg/kg is 41.6%.

What about the Activity (BXPC-3 [6]) of the same compound?
The Activity was 24%.

What about the GI50 (U-251) of the same compound?
The GI50 was 3.62 µM.

What about the TGI (U-251) of the same compound?
Its TGI is 5.93 µM.

What about the CC50 (U-251; [22]) of the same compound?
Its CC50 is 0.00824 µM.

What about the Activity (BXPC-3 [7]) of the same compound?
Its Activity is 4%.

What about the Activity (IGROV-1 [8]) of the same compound?
The Activity was 30%.

And the Activity (PC-3 [9])?
The Activity was 4%.

What about the Activity (BXPC-3 [10]) of the same compound?
Its Activity is 4%.

What about the Activity (IGROV-1 [11]) of the same compound?
Its Activity is 37%.

What about the Activity (Mus musculus) of the same compound?
Its Activity is “Non-toxic”.

What about the Activity (PC-3 [12]) of the same compound?
The Activity was 92%.

And the Activity (IGROV-1 [13])?
Its Activity is 3%.

And the pIC50 [14]?
The pIC50 was 7.07.

What about the Activity (PC-3 [15]) of the same compound?
The Activity was 7%.

And the Activity (PC-3 [16])?
The Activity was 16%.

And the Activity (IGROV-1 [17])?
The Activity was 4.2%.

What about the Activity (IGROV-1 [18]) of the same compound?
The Activity was 8%.

What about the Activity (PC-3 [19]) of the same compound?
Its Activity is 11%.

What about the Activity (IGROV-1 [20]) of the same compound?
The Activity was 11%.

And the GI50 (SK-HEP1)?
Its GI50 is 3.49 µM.

And the TGI (SK-HEP1)?
Its TGI is 6.37 µM.

And the CC50 (SK-HEP1; [22])?
The CC50 was 0.00924 µM.

What about the Activity (BXPC-3 [21]) of the same compound?
The Activity was 23%.
